Published values gathered from unrelated publications.
Target: Calcium/calmodulin-dependent protein kinase type 1 (CAMK1, Homo sapiens, UniProt Q14012)

Compound | test | setting | endpoint | value
O=C(Nc1cnn(-c2csc(C(=O)NC3COC3)c2)c1)Nc1ccccc1Cl | enzyme activity, inhibitor | 5 µM | remaining activity | 87.1%
CCN(CC)c1ccc(C2=NNC(=O)CC2C)cc1[N+](=O)[O-] (stereo not drawn) | enzyme activity, inhibitor | 10 µM | remaining activity | 89%
COc1cccc2c(NCc3ccccc3)nc(-n3c(N)nc4ccccc43)nc12 | target engagement in cells, inhibitor, chemoproteomics | 20 mM | inhibition | -2.1%
Nc1c(C(=O)NCc2ccc(C(=O)NCCCC3CCCCC3)cc2)cnn1-c1ccccc1 | cell-free assay, competition with immobilised ligand | 0.1 µM | remaining binding | 100%
COc1cc(Cl)c(C(=O)N[C@@H](CN[C@H]2CC[C@@H](N)CC2)Cc2ccc(C#N)cc2)cc1-c1ccc(CN[C@H](C)c2ccc(C)cc2)o1 | enzyme activity, inhibitor | 1 µM | remaining activity | 108%
C=CC(=O)Nc1cc(Nc2nccc(Nc3cc(Cl)c(F)cc3C(C)(C)O)n2)c(OC)cc1N1CC[C@@H](N(C)C)C1 | enzyme activity, inhibitor | 1 µM | inhibition | 2%
CCN(CC)CCNC(=O)c1c(C)[nH]c(/C=C2\C(=O)Nc3ccc(F)cc32)c1C | enzyme activity, inhibitor | 0.3 µM | inhibition | 21%
Nc1ncnc2occ(-c3ccc(NC(=O)Nc4cc(C(F)(F)F)ccc4F)cc3)c12 | cell-free assay | 20 µM | remaining signal | 5.5%
Cc1ccc(C(=O)Nc2ccc(CN3CCN(C)CC3)c(C(F)(F)F)c2)cc1C#Cc1cnc2cccnn12 | enzyme activity | 23.5 nM | remaining activity | 74%
Nc1nc(Nc2ccccc2)sc1C(=O)c1c(F)cccc1F | enzyme activity, inhibitor | 10 µM | remaining activity | 55%
Cc1ccc(Nc2nccc(N(C)c3ccc4c(C)n(C)nc4c3)n2)cc1S(N)(=O)=O | enzyme activity, inhibitor | 10 µM | inhibition | 52%
Cc1cnc(NC2CCOCC2)nc1-n1cnc(C(=O)NC(CN)c2cc(F)cc(Cl)c2)c1 (stereo not drawn) | enzyme activity, inhibitor, radiometric | 1 µM | remaining activity | 88%
Oc1cccc(-c2nc(N3CCOCC3)c3oc4ncccc4c3n2)c1 | enzyme activity, inhibitor | 10 µM | remaining activity | 99%
COc1cc2c(Nc3ccc(Br)cc3F)ncnc2cc1OCC1CCN(C)CC1 | cell-free assay | 0.5 µM | remaining signal | 81.6%
CN(C)C(=O)Cn1cc(-c2nc([C@@](C)(c3ccc(-c4cnc(N)nc4)cc3)C3CC3)no2)cn1 | cell-free assay, competition with immobilised ligand | 1 µM | remaining binding | 100%
N#CCCc1ccc2c(c1)-c1[nH]c3ccc([N+](=O)[O-])cc3c1CC(=O)N2 | cell-free assay | 0.5 µM | remaining signal | 96%
Cc1nc(N2CC[C@@H](O)C2)ncc1-c1cc(C(F)(F)F)cc2[nH]ncc12 | cell-free assay, competition with immobilised ligand | 1 µM | remaining binding | 100%
COc1cc(Nc2cnc(C#N)c(O[C@H](C)CN(C)C)n2)ncc1-c1cnn(C)c1 | enzyme activity, inhibitor, radiometric | 1 µM | remaining activity | 92%
Cc1sc(C(=O)NC2COC2)cc1-n1cc(NC(=O)Nc2c(F)cccc2Cl)cn1 | enzyme activity, inhibitor | 10 µM | remaining activity | 115%
CC(=O)N1CCC(c2ccc(C(=O)NC3=NCCN3)cc2C(F)(F)F)CC1 | cell-free assay, competition with immobilised ligand | 1 µM | remaining binding | 100%
COc1cc(-c2cc(-c3ccc(N4CCNCC4)cc3)cnc2C)cc(OC)c1OC | enzyme activity, inhibitor | 0.1 µM | inhibition | 1%
Oc1cccc(-c2nc(N3CCOCC3)c3oc4ncccc4c3n2)c1 | cell-free assay | 0.5 µM | remaining signal | 101%
O=C(Nc1cnc(Oc2ccc(F)cc2)nc1)N1CCc2ncccc2[C@@H]1c1ccc(F)cc1 | cell-free assay, competition with immobilised ligand | 1 µM | remaining binding | 73%
CCCOc1ccc(OC)c(F)c1C(=O)c1ccc(C(=O)N[C@@H]2CNC[C@H]2NC(=O)c2ccc3[nH]ncc3c2)cc1 | enzyme activity, inhibitor | 10 µM | remaining activity | 34%
CS(=O)(=O)c1cc(C2(NC(=O)c3cncc4c3cnn4-c3ccc(F)cc3)CC2)ccn1 | cell-free assay, competition with immobilised ligand | 1 µM | remaining binding | 65%
CC(C)c1ccc(NC(=O)c2cccs2)c(-c2nc3ccccc3[nH]c2=O)c1 | enzyme activity, inhibitor | 1 µM | activity vs control | 104%
CCCOc1ccc([C@@H]2[C@@H](C(=O)O)[C@H](c3ccc4c(c3)OCO4)CN2CC(=O)Nc2c(CC)cccc2CC)cc1 | cell-free assay, competition with immobilised ligand | 1 µM | remaining binding | 100%
FC(F)c1nc2ccccc2n1-c1nc(N2CCOCC2)nc(N2CCOCC2)n1 | enzyme activity, inhibitor | 10 µM | remaining activity | 114%
O=C(NS(=O)(=O)c1ccc(NCC2CCOCC2)c([N+](=O)[O-])c1)c1ccc(N2CCN(Cc3ccc(C(F)(F)F)cc3-c3ccc(Cl)cc3)CC2)cc1Oc1cnc2[nH]ccc2c1 | cell-free assay, competition with immobilised ligand | 1 µM | remaining binding | 100%
CNC(=O)c1cc(Oc2ccc(NC(=O)Nc3ccc(Cl)c(C(F)(F)F)c3)cc2)ccn1 | enzyme activity, inhibitor | 10 µM | inhibition | 9%
